Laboratory results published in ChEMBL document CHEMBL1124534, “Synthesis, mechanism of action, and biological evaluation of mitosenes” (1989).
Converted amounts (≈) assume the structure as drawn.

What was measured:
L1210 = experiment: In vitro antitumor activity against L1210 lymphocytic leukemia tumor cell line was determined; format: functional; conditions: Mus musculus, read-out: ID50 (the source's name)
In short: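 Inhibition of L1210 leukemia colony formation in vitro, with mitomycin C as positive reference.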

Mus musculus [1] = experiment: Ability of intraperitoneally administered compound (3 mg/kg/day) to inhibit growth of human tumor xenograft GXF 97 was assessed on day 21 in nude mice; format: functional
In short: (§1)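 GXF 97 human gastric xenograft grown subcutaneously in nude mice for 24 days, then randomized; dosing began 1 day later as ip injections on days 1-4. Groups had 4-5 mice. Tumor length and width were measured. %T/C = median relative tumor size of treated / median relative tumor size of controls.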

Mus musculus [2] = experiment: Median survival time in days for antitumor activity against P388 Leukemia in CD2 mice at single dose treatment of 8 mg/Kg
Mus musculus [3] = experiment: Compound (10 mg/Kg) was evaluated in vivo for antitumor activity against MAC 13 in female NMRI mice on day 2 and ratio of tumor weight of treated to that of control was determined
Mus musculus [4] = experiment: Mean relative body weight change of treated / mean relative body weight change of control when compound (3 mg/kg/day) administered to inhibit growth of human tumor xenograft GXF 97 was reported at day 14 in nude mice; format: functional
In short: (§2)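 GXF 97 xenograft grown subcutaneously in nude mice for 24 days, then randomized; ip dosing began 1 day later, given on days 1-4, with 4-5 mice per group. Read-out is mean relative body weight change of treated divided by mean relative body weight change of controls, in %.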

Mus musculus [5] = experiment: Ability of intraperitoneally administered compound (3 mg/kg/day) to inhibit growth of human tumor xenograft GXF 97 was assessed on day 28 in nude mice; format: functional; in short: as §1
Mus musculus [6] = experiment: Ability of intraperitoneally administered compound (3 mg/kg/day) to inhibit growth of human tumor xenograft GXF 97 was assessed on day 14 in nude mice; format: functional; in short: as §1
Mus musculus [7] = experiment: Body wieght treated/body weight untreated controls of compound (10 mg/Kg) was evaluated in vivo for antitumor activity against MAC 16 in female NMRI mice on day 12; format: functional
Mus musculus [8] = experiment: Percentage change in body weight [(day 6 - day 1)/ day 1] for antitumor activity against P388 Leukemia in CD2 mice at fractioned dose treatment of 2 mg/Kg; format: functional
In short: (§3)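 Mouse P388 leukemia model. Drugs were given intraperitoneally, either as a single injection or once daily for 9 consecutive days (fractioned schedule). Outcomes were median survival time in days, %T/C, and % body weight change.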

Mus musculus [9] = experiment: Percentage change in body weight [(day 6 - day 1)/ day 1] for antitumor activity against P388 Leukemia in CD2 mice at fractioned dose treatment of 8 mg/Kg; format: functional; conditions: in the assay text read “single dose treatment” for “fractioned dose treatment”; in short: as §3
Mus musculus [10] = experiment: Percent T/C ([…]) for antitumor activity against P388 Leukemia in CD2 mice at fractioned dose treatment of 2 mg/kg; format: functional; in short: as §3
Mus musculus [11] = experiment: Percent T/C ([…]) for antitumor activity against P388 Leukemia in CD2 mice at fractioned dose treatment of 8 mg/Kg; format: functional; conditions: in the assay text read “single dose” for “fractioned dose”; in short: as §3
Mus musculus [12] = experiment: Median survival time in days for antitumor activity against P388 Leukemia in CD2 mice at fractioned dose treatment of 2 mg/kg; format: functional
In short: (§4)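 P388 leukemia-bearing mice were dosed intraperitoneally once daily for 9 consecutive days (fractioned schedule). The read-out was median survival time in days, reported alongside %T/C and % body weight change.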

Mus musculus [13] = experiment: Body wieght treated/body weight untreated controls of compound (10 mg/Kg) was evaluated in vivo for antitumor activity against MAC 16 in female NMRI mice on day 4; format: functional
Mus musculus [14] = experiment: Mean relative body weight change of treated / mean relative body weight change of control when compound (3 mg/kg/day) administered to inhibit growth of human tumor xenograft GXF 97 was reported at day 21 in nude mice; format: functional; in short: as §2
WiDr = experiment: In vitro antitumor activity against WiDr colon carcinoma tumor cell line was determined; format: functional; conditions: Homo sapiens, read-out: ID50 (the source's name)
In short: (§5)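 Cell growth inhibition in vitro measured by the PIT method, with mitomycin C as positive reference.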

Mus musculus [15] = experiment: Median survival time in days for antitumor activity against P388 Leukemia in CD2 mice at single dose treatment of 12 mg/Kg
Mus musculus [16] = experiment: Percent T/C ([…]) for antitumor activity against P388 Leukemia in CD2 mice at fractioned dose treatment of 12 mg/kg; format: functional; conditions: in the assay text read “single dose” for “fractioned dose”; in short: as §3
Mus musculus [17] = experiment: Relative tumor size on day 28 was reported when compound (3 mg/kg/day) administered to inhibit growth of human tumor xenograft GXF 97 in nude mice; format: functional
In short: (§6)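 GXF 97 human gastric xenograft grown subcutaneously in nude mice for 24 days, then mice randomized; treatment began 1 day later. Fractioned ip injections on days 1-4, or single iv injection on day 1; 4-5 mice per group. Tumor size from length and width; relative tumor size (% of controls) read at day 28.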

Mus musculus [18] = experiment: Percentage change in body weight [(day 6 - day 1)/ day 1] for antitumor activity against P388 Leukemia in CD2 mice at fractioned dose treatment of 12 mg/kg; format: functional; conditions: in the assay text read “single dose treatment” for “fractioned dose treatment”; in short: as §3
A204 = experiment: In vitro antitumor activity against A204 rhabdomyosarcoma tumor cell line was determined; format: functional; conditions: Homo sapiens, read-out: ID50 (the source's name); in short: as §5
Mus musculus [19] = experiment: Compound (10 mg/Kg) was evaluated in vivo for antitumor activity against MAC 16 in female NMRI mice on day 12 and ratio of tumor weight of treated to that of control was determined; format: functional
Mus musculus [20] = experiment: Compound (10 mg/Kg) was evaluated in vivo for antitumor activity against MAC 16 in female NMRI mice on day 4 and ratio of tumor weight of treated to that of control was determined; format: functional
Mus musculus [21] = experiment: Mean relative body weight change of treated / mean relative body weight change of control when compound (3 mg/kg/day) administered to inhibit growth of human tumor xenograft GXF 97 was reported at day 28 in nude mice; format: functional; in short: as §2
Mus musculus [22] = experiment: Percent inhibition of compound (10 mg/Kg) was evaluated in vivo for antitumor activity against MAC 13 in female NMRI mice on day 2; format: functional
In short: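 MAC 13 in female NMRI mice. Drugs were given in arachis oil BP by ip route on day 2 or day 29. % inhibition was derived from treated/untreated control tumor weight (volume); a negative value indicates stimulation.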

Mus musculus [23] = experiment: Compound ((12.5 mg/Kg) was evaluated in vivo for antitumor activity against MAC 16 in female NMRI mice on day 4 and ratio of tumor weight of treated to that of control was determined; format: functional
Mus musculus [24] = experiment: Relative tumor size on day 28 was reported when compound (6 mg/kg/day) administered to inhibit growth of human tumor xenograft GXF 97 in nude mice; format: functional; in short: as §6
Mus musculus [25] = experiment: Mean relative body weight change of treated / mean relative body weight change of control when compound (6 mg/kg/day) administered to inhibit growth of human tumor xenograft GXF 97 was reported at day 28 in nude mice; format: functional; in short: as §2
Mus musculus [26] = experiment: Ability of intraperitoneally administered compound (6 mg/kg/day) to inhibit growth of human tumor xenograft GXF 97 was assessed on day 21 in nude mice; format: functional; in short: as §1
Mus musculus [27] = experiment: Percent T/C ([…]) for antitumor activity against P388 Leukemia in CD2 mice at fractioned dose treatment of 1.5 mg/Kg; format: functional; in short: as §3
Mus musculus [28] = experiment: Mean relative body weight change of treated / mean relative body weight change of control when compound (6 mg/kg/day) administered to inhibit growth of human tumor xenograft GXF 97 was reported at day 21 in nude mice; format: functional; in short: as §2
Mus musculus [29] = experiment: Percent T/C ([…]) for antitumor activity against P388 Leukemia in CD2 mice at a single dose treatment of 6 mg/kg; format: functional
In short: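 P388 leukemia mice given a single intraperitoneal injection. Median survival time (days) and body weight change were recorded. %T/C was derived from the survival of treated versus control mice.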

Mus musculus [30] = experiment: Mean relative body weight change of treated / mean relative body weight change of control when compound (6 mg/kg/day) administered to inhibit growth of human tumor xenograft GXF 97 was reported at day 14 in nude mice; format: functional; in short: as §2
Mus musculus [31] = experiment: Percentage change in body weight [(day 6 - day 1)/ day 1] for antitumor activity against P388 Leukemia in CD2 mice at fractioned dose treatment of 2.5 mg/kg; format: functional; in short: as §3
Mus musculus [32] = experiment: Percentage change in body weight [(day 6 - day 1)/ day 1] for antitumor activity against P388 Leukemia in CD2 mice at fractioned dose treatment of 1.5 mg/Kg; format: functional; in short: as §3
Mus musculus [33] = experiment: Median survival time in days for antitumor activity against P388 Leukemia in CD2 mice at fractioned dose treatment of 2.5 mg/kg; format: functional; in short: as §4
Mus musculus [34] = experiment: Body wieght treated/body weight untreated controls of compound (12.5 mg/kg) was evaluated in vivo for antitumor activity against MAC 16 in female NMRI mice on day 4; format: functional
Mus musculus [35] = experiment: Ability of intraperitoneally administered compound (6 mg/kg/day) to inhibit growth of human tumor xenograft GXF 97 was assessed on day 28 in nude mice; format: functional; in short: as §1
Mus musculus [36] = experiment: Ability of intraperitoneally administered compound (6 mg/kg/day) to inhibit growth of human tumor xenograft GXF 97 was assessed on day 14 in nude mice; format: functional; in short: as §1
Mus musculus [37] = experiment: Median survival time in days for antitumor activity against P388 Leukemia in CD2 mice at fractioned dose treatment of 1.5 mg/Kg; format: functional; in short: as §4
Mus musculus [38] = experiment: Median survival time in days for antitumor activity against P388 Leukemia in CD2 mice at a single dose treatment of 6 mg/kg; format: functional
In short: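 P388 leukemia-bearing mice were given one intraperitoneal injection. The read-out was median survival time in days, reported alongside %T/C and % body weight change.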

Mus musculus [39] = experiment: Body wieght treated/body weight untreated controls of compound (12.5 mg/kg) was evaluated in vivo for antitumor activity against MAC 16 in female NMRI mice on day 12; format: functional
Mus musculus [40] = experiment: Percent change in body weight [(day 6 - day 1)/ day 1] when P388 Leukemic CD2 mice were treated with a compound (6 mg/kg); format: functional
Mus musculus [41] = experiment: Compound (12.5 mg/Kg) was evaluated in vivo for antitumor activity against MAC 16 in female NMRI mice on day 12 and ratio of tumor weight of treated to that of control was determined; format: functional
Mus musculus [42] = experiment: Percent T/C ([…]) for antitumor activity against P388 Leukemia in CD2 mice at fractioned dose treatment of 2.5 mg/kg; format: functional; in short: as §3

Compound `COC1=CC(=O)c2c(c(COC(C)=O)c3n2CCC3OC(C)=O)C1=O` (stereo not drawn) has an IC50 (L1210) of 0.495 µg/mL (≈ 1.43 µM), a T/C (Mus musculus [1]) of 31.7% and an MST (Mus musculus [2]) of 11 days. For the same compound, the T/C (Mus musculus [3]) was 152%, the BWC (Mus musculus [4]) was 89.6% and the T/C (Mus musculus [5]) was 31.7%. For the same compound, the T/C (Mus musculus [6]) was 39.3%, the BW (Mus musculus [7]) was 81% and the BWC (Mus musculus [8]) was -20.9%. The BWC (Mus musculus [9]) was -2%, the T/C (Mus musculus [10]) was 109% and the T/C (Mus musculus [11]) was 100%. The MST (Mus musculus [12]) was 12 days, the BW (Mus musculus [13]) was 105% and the BWC (Mus musculus [14]) was 86.5%. The IC50 (WiDr) was 0.037 µg/mL (≈ 0.107 µM), the MST (Mus musculus [15]) was 10 days and the T/C (Mus musculus [16]) was 91%. For the same compound, the “Relative TS” value (Mus musculus [17]) was 210.1%, the BWC (Mus musculus [18]) was -1.8% and the IC50 (A204) was 0.008 µg/mL (≈ 0.023 µM). It also gave a T/C (Mus musculus [19]) of 104%, a T/C (Mus musculus [20]) of 99% and a BWC (Mus musculus [21]) of 87.1%. For the same compound, the I (Mus musculus [22]) was -52%.
For `COC1=C(C)C(=O)c2c(c(COC(C)=O)c3n2CCC3OC(C)=O)C1=O` (stereo not drawn), the T/C (Mus musculus [23]) was 102%, the IC50 (L1210) was 0.14 µg/mL (≈ 0.387 µM) and the “Relative TS” value (Mus musculus [24]) was 26.2%. The MST (Mus musculus [2]) was 9 days, the T/C (Mus musculus [3]) was 73% and the BWC (Mus musculus [25]) was 74.1%. The T/C (Mus musculus [26]) was 5.9%, the T/C (Mus musculus [27]) was 141% and the BWC (Mus musculus [28]) was 73.5%. For the same compound, the T/C (Mus musculus [29]) was 118%, the BWC (Mus musculus [30]) was 71% and the BWC (Mus musculus [31]) was 2%. The BWC (Mus musculus [32]) was 8.3%, the BWC (Mus musculus [9]) was -7.1% and the T/C (Mus musculus [11]) was 82%. It also gave an MST (Mus musculus [33]) of 16.5 days, a BW (Mus musculus [34]) of 105% and a T/C (Mus musculus [35]) of 3.9%. For the same compound, the IC50 (WiDr) was 0.01 µg/mL (≈ 0.0277 µM), the T/C (Mus musculus [36]) was 16.8% and the MST (Mus musculus [37]) was 15.5 days. The MST (Mus musculus [38]) was 13 days, the BW (Mus musculus [39]) was 78% and the IC50 (A204) was 0.001 µg/mL (≈ 0.00277 µM). For the same compound, the BWC (Mus musculus [40]) was -4.7%, the T/C (Mus musculus [41]) was 120% and the T/C (Mus musculus [42]) was 150%. It also gave an I (Mus musculus [22]) of 27%.
